Assay [1] has as its system Escherichia coli. Briefly: Compound was tested for inhibition of the gram-negative organism Escherichia coli H560. It is filed as functional. Put shortly:
(§1)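 MICs read in standard microdilution (microtitration) format against a panel of 10 bacterial organisms; values in µg/mL.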

Assay [2] concerns Escherichia coli. Briefly: Compound was tested for inhibition of the gram-negative organism Escherichia coli vogel. In kind it is functional. The procedure, abridged:
as §1

Assay [3] deals with Enterobacter cloacae. Briefly: Compound was tested for inhibition of the gram-negative organism […] HA 2646. In kind it is functional.
The target in assay [4] is DNA gyrase (Escherichia coli) (UniProt P0AES6+P0AES4). Briefly: Inhibition of DNA gyrase of Escherichia coli H560 cells. Put shortly: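 DNA gyrase purified from Escherichia coli H560 cells. Cleavage assay: drug-gyrase-DNA complex denatured, converting closed circular DNA to linear DNA. Linear DNA resolved by gel electrophoresis and stained with ethidium bromide. Value is the minimum drug concentration (µg/mL) giving linear DNA at an intensity relative to oxolinic acid at 10 µg/mL. Aqueous drug stocks made up in 0.1 N NaOH or KOH.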

The subject of assay [5] is Klebsiella pneumoniae. The assay is described as follows: Compound was tested for inhibition of the gram-negative organism Klebsiella pneumoniae MGH-2. In kind it is functional. The procedure, abridged:
as §1

Assay [6] has as its system Mus musculus. Briefly: Compound was evaluated for protective dose against the Escherichia coli vogel lethal infection following peroral administration in mouse. It is filed as functional. To be noted: po, read-out: PD50. Put shortly:
(§2)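 Acute lethal systemic infection in female Charles River CD-1 mice (18–22 g), challenged intraperitoneally with an estimated 100 median lethal dose in 5% hog gastric mucin. Single doses in a twofold rising series were given with the challenge, sc as aqueous solution or po by gavage in 5% gum acacia. PD50 (mg/kg) was estimated by log probit from survival of eight mice per dose.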

Assay [7] relates to Mus musculus. Briefly: Compound was evaluated for protective dose against the Escherichia coli vogel lethal infection following sc administration in mouse. It is filed as functional. Conditions: read-out: PD50. The procedure, abridged:
as §2

For assay [8], the system named is Mus musculus. Briefly: Compound was evaluated for protective dose against the […] UC-76 lethal infection following po administration in mouse. Conditions: read-out: PD50. In kind it is functional. The procedure, abridged: as §2
Assay [9] deals with Mus musculus. Briefly: Compound was evaluated for protective dose against the […] UC-76 lethal infection following sc administration in mouse. It is filed as functional. Conditions: read-out: PD50. Put shortly:
as §2

Assay [10] has as its system Pseudomonas aeruginosa. The assay is described as follows: Compound was tested for inhibition of the gram-negative organism Pseudomonas aeruginosa UI-18. It is filed as functional. The procedure, abridged: as §1
The test system of assay [11] is Providencia rettgeri. Briefly: Compound was tested for inhibition of the gram-negative organism Providencia rettgeri H1771. In kind it is functional. Put shortly: as §1
Assay [12] relates to Enterococcus faecalis. The assay is described as follows: Compound was tested for inhibition of the […] organism Streptococcus faecalis MGH-2. It is filed as functional. Put shortly:
as §1

Assay [13] concerns Streptococcus pyogenes. Briefly: Compound was tested for inhibition of the […] organism Streptococcus pyogenes C203. It is filed as functional. Put shortly: as §1
Assay [14] deals with Streptococcus pneumoniae. Briefly: Compound was tested for inhibition of the […] organism Streptococcus pneumoniae SV-1. In kind it is functional. The procedure, abridged: as §1
The test system of assay [15] is Staphylococcus aureus. Briefly: Compound was tested for inhibition of the […] organism […] H228. In kind it is functional. Put shortly: as §1
Assay [16] deals with Staphylococcus aureus. Briefly: Compound was tested for inhibition of the […] organism […] UC-76. It is filed as functional. The procedure, abridged: as §1
Assay [17] concerns Mus musculus. Briefly: Compound was evaluated for protective dose against the Streptococcus pneumoniae SV-1 lethal infection following po administration. In kind it is functional. Conditions: read-out: PD50. The procedure, abridged: (§3)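 Female Charles River CD-1 mice (18–22 g) were challenged intraperitoneally with an estimated 100 median lethal dose in tryptic soy broth. Single doses, in a twofold rising series, were given at the same time as challenge: subcutaneously as aqueous solution, or orally by gavage in 5% gum acacia. Survival in groups of eight mice per dose gave PD50 (mg/kg) by log probit.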

Assay [18] has as its system Mus musculus. Briefly: Compound was evaluated for protective dose against Streptococcus pneumoniae SV-1 lethal infection following sc administration. It is filed as functional. To be noted: read-out: PD50. The procedure, abridged:
as §3

≈ marks a conversion by molar mass, not a printed value.

As for `CCn1cc(C(=O)O)c(=O)c2cc(F)c(N3CCC(CN)C3)cc21` (stereo not given), the MIC was 0.4 µg/mL (≈ 1.2 µM) in [1]; 0.8 µg/mL (≈ 2.4 µM) in assay [2]; 1.6 µg/mL (≈ 4.8 µM) in assay [3]; 3.1 µg/mL (≈ 9.3 µM) in [5]; 1.6 µg/mL (≈ 4.8 µM) in assay [10]; 6.3 µg/mL (≈ 18.9 µM) in assay [11]. The MIC in assay [12] was 0.8 µg/mL (≈ 2.4 µM); in assay [13], 0.2 µg/mL (≈ 0.6 µM); in assay [14], 0.2 µg/mL (≈ 0.6 µM); in assay [15] it was 1.6 µg/mL (≈ 4.8 µM); in [16] it was 0.05 µg/mL (≈ 0.15 µM). Further, the Min concentration in [4] was 3 µg/mL. Besides, the ED50 in [6] is greater than 100 mg/kg; in [7], 25 mg/kg; in [8], greater than 50 mg/kg; in assay [9], 6 mg/kg.

For the compound `CCn1cc(C(=O)O)c(=O)c2cc(F)c(N3CCC(CNC)C3)cc21` (stereo not given), the MIC in assay [1] stood at 0.2 µg/mL (≈ 0.576 µM); in assay [2], 0.2 µg/mL (≈ 0.576 µM); in [3] it was 1.6 µg/mL (≈ 4.61 µM); in [5], 1.6 µg/mL (≈ 4.61 µM); in assay [10], 1.6 µg/mL (≈ 4.61 µM); in [11], 6.3 µg/mL (≈ 18.1 µM). Moreover, the MIC was 1.6 µg/mL (≈ 4.61 µM) in [12]; 0.1 µg/mL (≈ 0.288 µM) in [13]; 0.2 µg/mL (≈ 0.576 µM) in assay [14]; 0.8 µg/mL (≈ 2.3 µM) in [15]; 0.013 µg/mL (≈ 0.0374 µM) in assay [16]. Further, the ED50 is greater than 100 mg/kg in assay [6]; 18 mg/kg in assay [7]; greater than 50 mg/kg in [8]; 8 mg/kg in [9]; greater than 100 mg/kg in assay [17]; greater than 25 mg/kg in assay [18].

With `CCn1cc(C(=O)O)c(=O)c2cc(F)c(N3CCC(CN)C3)c(F)c21` (stereo not given), the MIC in assay [1] amounted to 0.1 µg/mL (≈ 0.285 µM); in assay [2] it was 0.1 µg/mL (≈ 0.285 µM); in assay [3], 0.2 µg/mL (≈ 0.569 µM); in [5], 0.4 µg/mL (≈ 1.14 µM); in assay [10], 0.8 µg/mL (≈ 2.28 µM); in [11], 0.4 µg/mL (≈ 1.14 µM). Further, the MIC in [12] stood at 0.1 µg/mL (≈ 0.285 µM); in [13] it was 0.1 µg/mL (≈ 0.285 µM); in assay [14] it was 0.2 µg/mL (≈ 0.569 µM); in [15] it was 0.1 µg/mL (≈ 0.285 µM); in assay [16], 0.1 µg/mL (≈ 0.285 µM). For the same compound, in [4], the Min concentration worked out at 0.5 µg/mL. For the same compound, the ED50 in [6] is 90 mg/kg; in [7], 1.2 mg/kg; in assay [17], 100 mg/kg; in assay [18], 5 mg/kg.

With `CCNCC1CCN(c2cc3c(cc2F)c(=O)c(C(=O)O)cn3CC)C1` (stereo not given), the MIC in assay [1] came out at 0.1 µg/mL (≈ 0.277 µM); in assay [2] it was 0.1 µg/mL (≈ 0.277 µM); in [3], 0.2 µg/mL (≈ 0.553 µM); in assay [5], 0.4 µg/mL (≈ 1.11 µM); in [10], 1.6 µg/mL (≈ 4.43 µM); in [11], 1.6 µg/mL (≈ 4.43 µM). For the same compound, the MIC in assay [12] worked out at 0.2 µg/mL (≈ 0.553 µM); in assay [13], 0.1 µg/mL (≈ 0.277 µM); in assay [14], 0.2 µg/mL (≈ 0.553 µM); in [15] it was 0.2 µg/mL (≈ 0.553 µM); in [16] it was 0.05 µg/mL (≈ 0.138 µM). Also, the Min concentration in assay [4] came to 2.5 µg/mL. For the same compound, the ED50 is greater than 100 mg/kg in assay [6], 15 mg/kg in assay [7], 35 mg/kg in assay [8] and 3 mg/kg in assay [9].

As to `CCn1cc(C(=O)O)c(=O)c2cc(F)c(N3CCC(CNC)C3)c(F)c21` (stereo not given), the MIC in assay [1] was 0.2 µg/mL (≈ 0.547 µM); in [2], 0.4 µg/mL (≈ 1.09 µM); in assay [3], 0.4 µg/mL (≈ 1.09 µM); in assay [5] it was 0.8 µg/mL (≈ 2.19 µM); in assay [10] it was 1.6 µg/mL (≈ 4.38 µM); in [11], 0.8 µg/mL (≈ 2.19 µM). Also, the MIC was 0.1 µg/mL (≈ 0.274 µM) in assay [12]; 0.1 µg/mL (≈ 0.274 µM) in assay [13]; 0.1 µg/mL (≈ 0.274 µM) in [14]; 0.2 µg/mL (≈ 0.547 µM) in assay [15]; 0.1 µg/mL (≈ 0.274 µM) in assay [16]. In [4], this compound came in with a Min concentration of 0.5 µg/mL. For the same compound, the ED50 in [6] was 6.9 mg/kg; in [7], 1.9 mg/kg; in assay [17], 37 mg/kg; in [18] it was 11 mg/kg.

On to `CNn1cc(C(=O)O)c(=O)c2cc(F)c(N3CCN(C)CC3)cc21` [AMIFLOXACIN], for which the MIC in assay [1] turned out to be 0.025 µg/mL (≈ 0.0748 µM); in [2], 0.1 µg/mL (≈ 0.299 µM); in assay [5], 0.2 µg/mL (≈ 0.598 µM); in assay [10] it was 0.8 µg/mL (≈ 2.39 µM); in assay [11], 0.2 µg/mL (≈ 0.598 µM); in assay [12], 3.1 µg/mL (≈ 9.27 µM). In addition, the MIC in [13] was found to be 12.5 µg/mL (≈ 37.4 µM); in [14], 12.5 µg/mL (≈ 37.4 µM); in assay [15], 1.6 µg/mL (≈ 4.79 µM); in assay [16], 0.4 µg/mL (≈ 1.2 µM). The ED50 in assay [6] is 4.5 mg/kg; in assay [7], 1 mg/kg; in assay [17], greater than 100 mg/kg; in assay [18], greater than 25 mg/kg.

As usually defined, the MIC is the least concentration at which growth counts as inhibited.
